Measured values as given in publication PMC2909692 (Nuclear medicine and biology, 2010).
“And” between values parts separate entries of the source, which are not always exact repeats. Equal entries are not always repeated. Where two headings read alike, the source gives them in different places.

Tests used:
VMAT2 = VMAT2 (Rattus norvegicus, UniProt Q01827); assay: small animal PET imaging with [18F]AV-133 in 6-OHDA unilateral lesioned rats; assay type: in vivo
Procedure, shortened: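 Male Sprague Dawley rats with a unilateral left 6-OHDA lesion passed an apomorphine rotation check (0.05 mg/kg s.c., day 21). Under 1.5-2.5% isoflurane, each received [18F]AV-133 (50-57 MBq) by tail vein and was imaged dynamically for 4 hrs (5 min frames, then 15 min frames). ROI analysis on reconstructed images gave % change = ((R striatum − cerebellum) − (L striatum − cerebellum))/(R striatum − cerebellum) × 100.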

SERT [1] = molecular target: T1, SERT (Rattus norvegicus, UniProt P31652); assay: regional brain biodistribution of [18F]FPBM in PCA-treated and control rats; assay type: in vivo; details: 60 min, n = 6
Procedure, shortened: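 Male Sprague Dawley rats (12, split into two groups) received PCA 5 mg/kg i.p. or saline daily for 2 consecutive days. Six days later they were given [18F]FPBM i.v. and killed under isoflurane 60 min post-injection. Radioactivity distribution was measured in brain regions only, not peripheral organs.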

[2] = normal rats, ref [23]-[25], cited from earlier work
SERT [3] = molecular target: T1, SERT; assay: quantitative in vitro autoradiography with [18F]FPBM on rat brain sections; assay type: binding; details: n = 3
Procedure, shortened: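 Coronal 20 μm cryostat sections from left-lesioned (6-OHDA) male Sprague Dawley rat brains were preincubated for 20 min at room temperature in 50 mM Tris/120 mM NaCl, pH 7.4, then dried. They were incubated for 1 hr at room temperature in that buffer containing [18F]FPBM (166-178 Bq/μL), rinsed cold 2 × 45 min, and exposed to film for 24 hrs with calibration standards. % change = ((R − cerebellum) − (L − cerebellum))/(R − cerebellum) × 100, averaged over rostral-striatum sections.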

[4] = molecular target: serotonin transporter (SERT); details: read-out: Ki (affinity); in vitro binding assays; ref [23]-[25]; cited from earlier work
SERT [5] = molecular target: T1, SERT; assay type: in vivo
Procedure, shortened: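 Rats under 1.5-2.5% isoflurane were scanned on a Philips Mosaic animal PET after tail-vein [18F]FPBM (37-51 MBq lesioned; 43-57 MBq normal controls). Dynamic acquisition ran 4 hrs: 5-min frames for 2 hrs, then 15-min frames. Lesioned rats were apomorphine-screened (0.05 mg/kg s.c.) and rescanned 7-20 days later. ROI time-activity points were summed per region; left-striatum change = ((R−CB)−(L−CB))/(R−CB)×100.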

[6] = molecular target: dopamine transporter (DAT) (Rattus norvegicus, UniProt P23977); assay: quantitative in vitro autoradiography with [125I]IPT on rat brain sections; assay type: binding
Procedure, shortened: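 Brains from lesioned rats were frozen in OCT, and 20 μm coronal cryosections were desiccated 2 hrs at 4 °C, then stored at −70 °C. Sections were preincubated 20 min at room temperature in 50 mM Na2HPO4/0.32 M sucrose pH 7.4, then incubated 2 hrs with [125I]IPT (13-19 Bq/μL). Rinses: cold buffer 2 × 30 min, then cold water. Film exposure was 24 hrs with 125I homogenate standards (0.04-1.48 kBq/mg). Change = ((R−CB)−(L−CB))/(R−CB)×100, averaged over sections.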

T1 sequence (P31652 whole entry): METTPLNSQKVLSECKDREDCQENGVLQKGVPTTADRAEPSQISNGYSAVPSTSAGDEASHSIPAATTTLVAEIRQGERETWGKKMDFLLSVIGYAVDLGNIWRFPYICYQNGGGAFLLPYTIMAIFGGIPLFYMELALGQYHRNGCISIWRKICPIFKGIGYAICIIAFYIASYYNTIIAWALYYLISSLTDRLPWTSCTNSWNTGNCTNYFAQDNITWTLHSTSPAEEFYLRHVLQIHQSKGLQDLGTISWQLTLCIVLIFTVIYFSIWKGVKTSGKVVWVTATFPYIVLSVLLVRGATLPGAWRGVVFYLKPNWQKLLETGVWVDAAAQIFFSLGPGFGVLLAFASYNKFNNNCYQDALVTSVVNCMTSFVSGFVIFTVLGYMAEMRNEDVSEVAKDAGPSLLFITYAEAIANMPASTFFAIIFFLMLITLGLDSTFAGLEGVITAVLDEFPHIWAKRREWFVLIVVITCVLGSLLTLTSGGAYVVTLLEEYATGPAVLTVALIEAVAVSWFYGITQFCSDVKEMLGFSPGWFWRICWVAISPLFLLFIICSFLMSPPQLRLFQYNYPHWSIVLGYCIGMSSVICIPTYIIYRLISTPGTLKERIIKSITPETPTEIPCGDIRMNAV
Chain of dopamine transporter (DAT) (P23977 whole entry): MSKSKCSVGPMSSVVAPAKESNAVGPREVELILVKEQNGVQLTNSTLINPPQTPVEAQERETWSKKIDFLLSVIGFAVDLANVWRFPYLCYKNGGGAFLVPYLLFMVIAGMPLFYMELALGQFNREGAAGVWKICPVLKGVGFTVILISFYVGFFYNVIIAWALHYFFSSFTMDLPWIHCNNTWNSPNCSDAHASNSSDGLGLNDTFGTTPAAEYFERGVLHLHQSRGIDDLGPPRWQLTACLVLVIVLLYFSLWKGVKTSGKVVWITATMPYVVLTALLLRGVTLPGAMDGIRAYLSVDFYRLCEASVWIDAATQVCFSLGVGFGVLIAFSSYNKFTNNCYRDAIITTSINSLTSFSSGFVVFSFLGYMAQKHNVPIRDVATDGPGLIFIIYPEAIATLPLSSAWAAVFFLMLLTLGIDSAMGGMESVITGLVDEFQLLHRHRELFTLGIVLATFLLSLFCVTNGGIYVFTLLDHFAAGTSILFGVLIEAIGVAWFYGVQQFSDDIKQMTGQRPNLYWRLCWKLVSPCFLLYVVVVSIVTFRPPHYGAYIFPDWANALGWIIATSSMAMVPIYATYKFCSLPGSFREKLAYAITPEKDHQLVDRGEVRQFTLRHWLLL
Chain of VMAT2 (Q01827 whole entry): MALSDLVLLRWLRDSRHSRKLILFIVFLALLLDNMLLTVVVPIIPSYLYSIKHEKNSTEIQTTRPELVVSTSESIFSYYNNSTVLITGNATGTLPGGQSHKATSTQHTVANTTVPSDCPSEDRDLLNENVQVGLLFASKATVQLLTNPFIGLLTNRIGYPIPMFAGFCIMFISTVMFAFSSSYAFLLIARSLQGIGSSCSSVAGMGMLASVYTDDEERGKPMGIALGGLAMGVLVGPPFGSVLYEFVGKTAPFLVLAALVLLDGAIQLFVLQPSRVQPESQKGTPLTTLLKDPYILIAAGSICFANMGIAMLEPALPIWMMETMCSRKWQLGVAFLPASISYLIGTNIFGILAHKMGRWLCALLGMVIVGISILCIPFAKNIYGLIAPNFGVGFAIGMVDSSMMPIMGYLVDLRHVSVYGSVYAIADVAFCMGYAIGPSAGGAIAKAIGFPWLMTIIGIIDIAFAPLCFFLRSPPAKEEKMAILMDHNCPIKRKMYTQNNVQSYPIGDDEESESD

COc1cc2c(cc1OCCCF)CCN1CC(CC(C)C)C(O)CC21 (single isomer, unassigned; (+)) [[^18F]AV-133, (+)-2-Hydroxy-3-isobutyl-9-(3-fluoropropoxy)-10-methoxy-1,2,3,4,6,7-hexahydro-11bH-benzo[a]quinolizine]
percent binding change in the left striatum (PET) (VMAT2; 6-OHDA lesioned rat #1, n = 1): −87% | percent binding change in the left striatum (PET) (VMAT2; 6-OHDA lesioned rat #2, n = 1): −72% | percent binding change in the left striatum (PET) (VMAT2; 6-OHDA lesioned rat #3, n = 1): −91%

CN(C)Cc1cc(OCCC[18F])ccc1Sc1ccccc1N [[^18F]FPBM, 2-(2′-((dimethylamino)methyl)-4′-(3-[^18F]-fluoropropoxy)phenylthio)benzenamine]
ratio vs. CB ± SD, cerebellum (SERT [1]; PCA-treated rats): 1.00 ± 0.34 | ratio vs. CB ± SD, cortex (SERT [1]; PCA-treated rats): 1.93 ± 0.58 | ratio vs. CB ± SD, hippocampus (SERT [1]; PCA-treated rats): 2.29 ± 0.56 | ratio vs. CB ± SD, hypothalamus (SERT [1]; PCA-treated rats): 3.87 ± 0.88 | ratio vs. CB ± SD, remainder (SERT [1]; PCA-treated rats): 2.27 ± 0.53 | ratio vs. CB ± SD, striatum (SERT [1]; PCA-treated rats): 2.90 ± 1.00 | ratio vs. CB ± SD, cerebellum (SERT [1]; control rats): 1.00 ± 0.33 | ratio vs. CB ± SD, cortex (SERT [1]; control rats): 3.39 ± 1.28 | ratio vs. CB ± SD, hippocampus (SERT [1]; control rats): 3.09 ± 1.10 | ratio vs. CB ± SD, hypothalamus (SERT [1]; control rats): 4.61 ± 1.44 | ratio vs. CB ± SD, remainder (SERT [1]; control rats): 3.12 ± 1.12 | ratio vs. CB ± SD, striatum (SERT [1]; control rats): 3.70 ± 1.21 | brain uptake ([2]; 2 min post-injection): 0.99 % dose/g | target to non-target ratio ([2]; 120 min post-injection): 7.7 | averaged percent binding reduction of the left rostral striatum brain sections (in vitro autoradiography) (SERT [3]; 6-OHDA lesioned rat #1, rostral striatum sections): −5.9% | averaged percent binding reduction of the left rostral striatum brain sections (in vitro autoradiography) (SERT [3]; 6-OHDA lesioned rat #2, rostral striatum sections): +2.3% | averaged percent binding reduction of the left rostral striatum brain sections (in vitro autoradiography) (SERT [3]; 6-OHDA lesioned rat #3, rostral striatum sections): −37.3% | Ki [4]: 0.38 nM | percent binding change in the left striatum (PET), individual scans (SERT [5]; 6-OHDA lesioned rat #1, 10 days between scans): −12% and −10% | average percent binding change in the left striatum (PET) (SERT [5]; 6-OHDA lesioned rat #1, n = 2 scans): −11% | percent binding change in the left striatum (PET), individual scans (SERT [5]; 6-OHDA lesioned rat #2, 20 days between scans): −1% and −7% | average percent binding change in the left striatum (PET) (SERT [5]; 6-OHDA lesioned rat #2, n = 2 scans): −4% | percent binding change in the left striatum (PET), individual scans (SERT [5]; 6-OHDA lesioned rat #3, 7 days between scans): −42% and −44% | average percent binding change in the left striatum (PET) (SERT [5]; 6-OHDA lesioned rat #3, n = 2 scans): −43% | percent binding change in the left striatum (PET), individual rats (SERT [5]; normal control rats, individual values): +4.5% and −3.5% | average percent binding change in the left striatum (PET) (SERT [5]; normal control rats, n = 2 separate rats, left vs right striatum): +0.5%

COC(=O)C1C(c2ccc(Cl)cc2)CC2CCC1N2CC=C[125I] (stereo not drawn) [[^125I]IPT, N-(3′-[^125I]-iodopropen-2′-yl)-2-beta-carbomethoxy-3-beta-(4-chlorophenyl) tropane]
percent change in binding in the left striatum (in vitro autoradiography) ([6]; 6-OHDA lesioned rat #1): −66% | percent change in binding in the left striatum (in vitro autoradiography) ([6]; 6-OHDA lesioned rat #2): −56% | percent change in binding in the left striatum (in vitro autoradiography) ([6]; 6-OHDA lesioned rat #3): −81%
